Data: ChEMBL document CHEMBL4118021, “Studies of TAK1-centered polypharmacology with novel covalent TAK1 inhibitors” (Bioorg Med Chem, 2017)
Activity calls are given as the source filed them. The calls are words filed in the database; no cut-off is given here.

Columns and labels:
[1] = target: Mitogen-activated protein kinase 7 (Homo sapiens) (UniProt Q13164); assay: Inhibition of Erk5 in human SKCO1 cells at 1 uM after 4 hrs using biotin labeled DLKPSNLLVNENCELK probe by mass-spectrometric analysis relative to control; format: cell-based
[2] = target: Tyrosine-protein kinase ZAP-70 (Homo sapiens) (UniProt P43403); assay: Inhibition of ZAP70 in human SKCO1 cells at 1 uM after 4 hrs using biotin labeled ISDFGLSKALGADDSYYTAR probe by mass-spectrometric analysis relative to control; format: cell-based
[3] = target: Serine/threonine-protein kinase ATR (Homo sapiens) (UniProt Q13535); assay: Inhibition of ATR in human SKCO1 cells at 1 uM after 4 hrs using biotin labeled FYIMMCKPK probe by mass-spectrometric analysis relative to control; format: cell-based
Sequence of Serine/threonine-protein kinase ATR (Homo sapiens) (Q13535 whole entry, looked up): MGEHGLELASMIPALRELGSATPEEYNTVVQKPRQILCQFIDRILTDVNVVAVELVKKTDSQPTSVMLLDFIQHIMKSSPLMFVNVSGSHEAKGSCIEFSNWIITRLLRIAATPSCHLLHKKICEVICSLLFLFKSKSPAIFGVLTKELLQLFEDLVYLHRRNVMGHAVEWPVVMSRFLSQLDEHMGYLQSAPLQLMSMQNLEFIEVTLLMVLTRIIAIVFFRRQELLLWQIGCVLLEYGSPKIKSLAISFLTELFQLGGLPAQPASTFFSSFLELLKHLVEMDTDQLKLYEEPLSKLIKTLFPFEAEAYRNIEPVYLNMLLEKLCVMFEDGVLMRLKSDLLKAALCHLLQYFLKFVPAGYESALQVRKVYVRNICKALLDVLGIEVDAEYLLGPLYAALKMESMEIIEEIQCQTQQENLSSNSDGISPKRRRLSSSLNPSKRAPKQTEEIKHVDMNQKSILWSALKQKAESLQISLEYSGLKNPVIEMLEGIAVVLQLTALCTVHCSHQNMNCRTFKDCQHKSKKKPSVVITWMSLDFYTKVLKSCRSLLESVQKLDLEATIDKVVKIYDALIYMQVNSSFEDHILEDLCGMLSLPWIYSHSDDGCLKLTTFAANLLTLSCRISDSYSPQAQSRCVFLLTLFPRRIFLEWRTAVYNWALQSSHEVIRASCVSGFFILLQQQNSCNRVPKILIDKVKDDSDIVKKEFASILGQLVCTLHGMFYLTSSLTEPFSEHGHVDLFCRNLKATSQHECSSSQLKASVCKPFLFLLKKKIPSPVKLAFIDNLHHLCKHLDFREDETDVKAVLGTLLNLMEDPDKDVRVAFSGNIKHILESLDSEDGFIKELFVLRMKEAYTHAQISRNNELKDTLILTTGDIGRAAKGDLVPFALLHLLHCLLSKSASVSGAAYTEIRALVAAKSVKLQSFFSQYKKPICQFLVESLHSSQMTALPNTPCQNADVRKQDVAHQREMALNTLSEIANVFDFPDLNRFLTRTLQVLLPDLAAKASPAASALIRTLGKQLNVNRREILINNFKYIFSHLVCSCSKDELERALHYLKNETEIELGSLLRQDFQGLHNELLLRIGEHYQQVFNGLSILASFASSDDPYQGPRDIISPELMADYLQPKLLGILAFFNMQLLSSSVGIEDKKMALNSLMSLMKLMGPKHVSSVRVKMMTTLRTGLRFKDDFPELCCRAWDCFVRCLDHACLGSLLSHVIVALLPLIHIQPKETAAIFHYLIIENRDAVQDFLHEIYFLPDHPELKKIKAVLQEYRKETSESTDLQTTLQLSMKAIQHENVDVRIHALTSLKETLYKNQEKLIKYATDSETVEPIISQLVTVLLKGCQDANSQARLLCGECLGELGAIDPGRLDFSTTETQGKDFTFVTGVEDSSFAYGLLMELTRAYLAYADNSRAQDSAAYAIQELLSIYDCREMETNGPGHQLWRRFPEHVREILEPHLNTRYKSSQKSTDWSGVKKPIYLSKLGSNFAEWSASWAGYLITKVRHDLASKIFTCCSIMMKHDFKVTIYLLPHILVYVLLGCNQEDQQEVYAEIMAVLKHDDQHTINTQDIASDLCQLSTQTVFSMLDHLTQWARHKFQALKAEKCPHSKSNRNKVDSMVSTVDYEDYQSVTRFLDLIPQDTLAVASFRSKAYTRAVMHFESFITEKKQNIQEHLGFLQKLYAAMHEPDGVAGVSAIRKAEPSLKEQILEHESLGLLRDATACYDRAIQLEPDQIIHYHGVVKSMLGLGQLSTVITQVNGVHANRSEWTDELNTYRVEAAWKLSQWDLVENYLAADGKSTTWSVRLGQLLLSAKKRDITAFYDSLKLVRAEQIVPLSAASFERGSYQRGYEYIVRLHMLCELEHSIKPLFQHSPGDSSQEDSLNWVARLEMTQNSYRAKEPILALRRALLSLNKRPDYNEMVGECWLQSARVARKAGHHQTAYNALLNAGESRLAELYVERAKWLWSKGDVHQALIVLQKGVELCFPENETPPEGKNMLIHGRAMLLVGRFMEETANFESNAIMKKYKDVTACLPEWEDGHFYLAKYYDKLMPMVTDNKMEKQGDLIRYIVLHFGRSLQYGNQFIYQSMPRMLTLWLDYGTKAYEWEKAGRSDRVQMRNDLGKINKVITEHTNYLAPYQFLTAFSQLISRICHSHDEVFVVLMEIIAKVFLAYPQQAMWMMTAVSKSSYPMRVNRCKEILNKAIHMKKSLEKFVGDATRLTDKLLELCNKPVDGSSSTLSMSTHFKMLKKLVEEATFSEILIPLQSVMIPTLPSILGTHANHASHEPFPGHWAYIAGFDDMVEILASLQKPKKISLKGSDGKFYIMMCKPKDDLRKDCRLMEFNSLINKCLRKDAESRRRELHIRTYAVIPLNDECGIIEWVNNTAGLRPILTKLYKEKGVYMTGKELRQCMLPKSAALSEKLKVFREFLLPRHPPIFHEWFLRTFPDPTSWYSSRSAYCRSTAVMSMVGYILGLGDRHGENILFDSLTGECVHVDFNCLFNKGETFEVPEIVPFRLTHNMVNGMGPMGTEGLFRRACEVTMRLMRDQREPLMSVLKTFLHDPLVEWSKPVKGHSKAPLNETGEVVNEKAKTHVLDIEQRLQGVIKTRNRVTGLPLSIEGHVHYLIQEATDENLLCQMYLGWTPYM

[4] = target: T1, Dual specificity mitogen-activated protein kinase kinase 5 (Homo sapiens) (UniProt Q13163); assay: Inhibition of MAP2K5 in human SKCO1 cells at 1 uM after 4 hrs using biotin labeled DVKPSNMLVNTR probe by mass-spectrometric analysis relative to control; format: cell-based
T1 sequence (whole entry): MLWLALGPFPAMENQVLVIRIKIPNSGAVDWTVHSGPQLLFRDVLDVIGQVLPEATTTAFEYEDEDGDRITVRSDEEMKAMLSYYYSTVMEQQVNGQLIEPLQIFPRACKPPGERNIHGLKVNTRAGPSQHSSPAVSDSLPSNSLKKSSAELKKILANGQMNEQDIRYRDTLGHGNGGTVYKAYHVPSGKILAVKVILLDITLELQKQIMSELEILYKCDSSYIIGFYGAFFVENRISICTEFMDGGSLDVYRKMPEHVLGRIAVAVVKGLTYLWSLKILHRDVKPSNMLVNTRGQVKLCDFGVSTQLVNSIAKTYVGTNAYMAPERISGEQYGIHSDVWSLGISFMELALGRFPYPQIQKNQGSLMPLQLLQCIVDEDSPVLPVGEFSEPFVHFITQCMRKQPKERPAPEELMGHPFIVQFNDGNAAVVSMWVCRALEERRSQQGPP

[5] = target: T2, Mitogen-activated protein kinase kinase kinase 7 (Homo sapiens) (UniProt O43318); conditions: NCI-H358, 1 uM
T2 sequence (whole entry): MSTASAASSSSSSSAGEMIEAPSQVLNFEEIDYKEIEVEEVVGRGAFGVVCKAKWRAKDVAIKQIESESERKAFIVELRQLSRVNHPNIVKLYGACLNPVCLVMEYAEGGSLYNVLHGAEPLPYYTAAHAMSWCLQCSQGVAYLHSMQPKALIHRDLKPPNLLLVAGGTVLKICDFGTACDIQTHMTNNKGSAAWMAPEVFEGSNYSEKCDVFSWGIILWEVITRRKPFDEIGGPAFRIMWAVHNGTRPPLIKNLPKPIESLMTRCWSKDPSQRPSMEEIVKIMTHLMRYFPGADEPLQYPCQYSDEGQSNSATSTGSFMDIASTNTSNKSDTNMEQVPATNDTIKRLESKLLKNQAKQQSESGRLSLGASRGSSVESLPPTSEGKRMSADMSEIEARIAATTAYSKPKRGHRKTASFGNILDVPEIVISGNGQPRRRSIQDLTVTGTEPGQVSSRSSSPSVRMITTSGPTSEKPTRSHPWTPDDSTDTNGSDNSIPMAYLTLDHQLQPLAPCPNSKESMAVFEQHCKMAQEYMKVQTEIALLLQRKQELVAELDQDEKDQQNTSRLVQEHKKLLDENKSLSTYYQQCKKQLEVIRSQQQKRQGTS

[6] = target: Cyclin-dependent kinase 6 (Homo sapiens) (UniProt Q00534); assay: Inhibition of CDK6 in human SKCO1 cells at 1 uM after 4 hrs using biotin labeled DLKPQNILVTSSGQIK probe by mass-spectrometric analysis relative to control; format: cell-based
Sequence of Cyclin-dependent kinase 6 (Homo sapiens) (Q00534 whole entry, the tested form may be a part): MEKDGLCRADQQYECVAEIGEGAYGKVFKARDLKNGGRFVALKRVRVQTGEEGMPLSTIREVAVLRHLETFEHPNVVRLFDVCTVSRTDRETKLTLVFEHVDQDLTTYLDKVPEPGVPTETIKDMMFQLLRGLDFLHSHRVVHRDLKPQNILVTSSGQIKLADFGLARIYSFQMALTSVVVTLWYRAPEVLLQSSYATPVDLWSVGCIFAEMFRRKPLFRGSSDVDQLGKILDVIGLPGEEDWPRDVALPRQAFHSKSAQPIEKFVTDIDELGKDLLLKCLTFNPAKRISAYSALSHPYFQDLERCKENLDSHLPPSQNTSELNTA

[7] = target: Tyrosine-protein kinase JAK1 (Homo sapiens) (UniProt P23458); assay: Inhibition of JAK1 domain1 in human SKCO1 cells at 1 uM after 4 hrs using biotin labeled QLASALSYLEDKDLVHGNVCTKNLLLAR probe by mass-spectrometric analysis relative to control; format: cell-based
[8] = target: Eukaryotic elongation factor 2 kinase (Homo sapiens) (UniProt O00418); assay: Inhibition of eEF2K in human SKCO1 cells at 1 uM after 4 hrs using biotin labeled YIKYNSNSGFVR probe by mass-spectrometric analysis relative to control; format: cell-based
Sequence of Eukaryotic elongation factor 2 kinase (Homo sapiens) (O00418 whole entry): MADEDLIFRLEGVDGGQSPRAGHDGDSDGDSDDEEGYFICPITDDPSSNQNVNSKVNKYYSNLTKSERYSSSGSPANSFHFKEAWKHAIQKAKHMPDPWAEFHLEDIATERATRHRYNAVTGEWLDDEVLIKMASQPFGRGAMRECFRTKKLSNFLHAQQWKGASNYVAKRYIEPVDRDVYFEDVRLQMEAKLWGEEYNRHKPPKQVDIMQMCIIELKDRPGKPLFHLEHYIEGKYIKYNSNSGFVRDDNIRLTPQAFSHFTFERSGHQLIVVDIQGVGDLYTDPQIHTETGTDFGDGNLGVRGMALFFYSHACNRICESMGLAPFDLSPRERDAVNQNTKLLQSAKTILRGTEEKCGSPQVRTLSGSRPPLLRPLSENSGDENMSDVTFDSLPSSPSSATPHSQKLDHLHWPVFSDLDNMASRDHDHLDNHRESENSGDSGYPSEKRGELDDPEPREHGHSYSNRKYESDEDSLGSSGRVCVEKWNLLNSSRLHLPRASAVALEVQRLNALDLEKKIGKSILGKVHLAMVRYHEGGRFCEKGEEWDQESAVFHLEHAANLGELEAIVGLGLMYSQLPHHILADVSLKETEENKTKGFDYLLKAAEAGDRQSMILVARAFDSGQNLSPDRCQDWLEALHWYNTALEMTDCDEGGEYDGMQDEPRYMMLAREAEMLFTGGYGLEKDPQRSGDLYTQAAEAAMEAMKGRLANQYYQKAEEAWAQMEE

[9] = target: Mitogen-activated protein kinase 3 (Homo sapiens) (UniProt P27361); assay: Inhibition of Erk1 in human SKCO1 cells at 1 uM after 4 hrs using biotin labeled DLKPSNLLINTTCDLK probe by mass-spectrometric analysis relative to control; format: cell-based
Sequence of Mitogen-activated protein kinase 3 (Homo sapiens) (P27361 whole entry): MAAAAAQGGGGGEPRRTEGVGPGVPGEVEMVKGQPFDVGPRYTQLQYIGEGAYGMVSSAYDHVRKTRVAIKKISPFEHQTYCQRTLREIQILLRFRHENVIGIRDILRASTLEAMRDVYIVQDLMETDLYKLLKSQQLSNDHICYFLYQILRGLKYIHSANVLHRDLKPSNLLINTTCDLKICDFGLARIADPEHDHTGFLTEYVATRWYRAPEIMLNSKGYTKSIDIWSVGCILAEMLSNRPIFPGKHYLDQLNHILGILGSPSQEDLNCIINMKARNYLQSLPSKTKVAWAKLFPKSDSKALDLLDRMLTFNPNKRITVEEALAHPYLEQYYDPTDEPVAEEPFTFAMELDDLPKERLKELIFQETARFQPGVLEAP

[10] = tested on: MOLM-14; assay: Antiproliferative activity against human MOLM14 cells harboring FLT3-ITD mutant at […] to […] nM after 72 hrs by CellTiter-Glo assay; format: functional, cell-based
[11] = target: T3, Mitogen-activated protein kinase kinase kinase 7 (Homo sapiens, UniProt O43318); assay: Inhibition of TAK1 (unknown origin) by LanthaScreen assay
T3 sequence (O43318 whole entry): T2 sequence (whole entry)

[12] = target: Mitogen-activated protein kinase kinase kinase kinase 5 (Homo sapiens) (UniProt Q9Y4K4); assay: Inhibition of KHS1 in human SKCO1 cells at 1 uM after 4 hrs using biotin labeled NVHTGELAAVKIIK probe by mass-spectrometric analysis relative to control; format: cell-based
[13] = target: Cyclin-dependent kinase 16 (Homo sapiens) (UniProt Q00536); assay: Inhibition of PCTAIRE1 in human SKCO1 cells at 1 uM after 4 hrs using biotin labeled SKLTDNLVALKEIR probe by mass-spectrometric analysis relative to control; format: cell-based
Sequence of Cyclin-dependent kinase 16 (Homo sapiens) (Q00536 whole entry): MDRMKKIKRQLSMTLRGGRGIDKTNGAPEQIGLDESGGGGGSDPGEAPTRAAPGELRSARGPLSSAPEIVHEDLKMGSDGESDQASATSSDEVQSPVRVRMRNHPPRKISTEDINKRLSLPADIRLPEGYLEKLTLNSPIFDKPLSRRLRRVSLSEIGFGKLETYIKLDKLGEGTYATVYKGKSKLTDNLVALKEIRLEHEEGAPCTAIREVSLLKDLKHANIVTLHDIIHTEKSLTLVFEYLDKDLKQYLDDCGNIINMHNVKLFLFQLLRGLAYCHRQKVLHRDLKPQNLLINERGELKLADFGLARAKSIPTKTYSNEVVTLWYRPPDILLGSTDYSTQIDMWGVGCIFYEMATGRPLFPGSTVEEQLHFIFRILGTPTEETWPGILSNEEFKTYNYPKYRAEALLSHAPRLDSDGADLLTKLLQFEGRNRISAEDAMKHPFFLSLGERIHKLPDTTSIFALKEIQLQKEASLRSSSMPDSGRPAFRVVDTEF
Procedure, shortened: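 Live SK-CO-1 cells exposed to compound at 1 μM or DMSO for 4 h (KiNativ). Lysates then labeled with lysine-reactive ATP/ADP-biotin probe, and probe-labeled kinase peptides quantified by mass spectrometry. Percent inhibition of probe-dependent recovery calculated relative to DMSO-treated cells.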

[14] = target: Mitogen-activated protein kinase kinase kinase 5 (Homo sapiens) (UniProt Q99683); assay: Inhibition of MAP3K5 in human SKCO1 cells at 1 uM after 4 hrs using biotin labeled DIKGDNVLINTYSGVLK probe by mass-spectrometric analysis relative to control; format: cell-based
[15] = target: Carbonyl reductase [NADPH] 1 (Homo sapiens) (UniProt P16152); assay: Binding affinity to CBR1 in human NCI-H23 cells at 1 uM by mass spectrometry based pull down assay; format: cell-based
[16] = target: T-complex protein 1 subunit epsilon (Homo sapiens) (UniProt P48643); assay: Binding affinity to CCT5 in human NCI-H23 cells at 1 uM by mass spectrometry based pull down assay; format: cell-based
[17] = target: Aspartyl aminopeptidase (Homo sapiens) (UniProt Q9ULA0); assay: Binding affinity to DNPEP in human NCI-H23 cells at 1 uM by mass spectrometry based pull down assay; format: cell-based
[18] = target: Probable ATP-dependent RNA helicase DDX17 (Homo sapiens) (UniProt Q92841); assay: Binding affinity to DDX17 in human NCI-H23 cells at 1 uM by mass spectrometry based pull down assay; format: cell-based
[19] = target: B-cell receptor-associated protein 31 (Homo sapiens) (UniProt P51572); assay: Binding affinity to BCAP31 in human NCI-H23 cells at 1 uM by mass spectrometry based pull down assay; format: cell-based
Sequence of B-cell receptor-associated protein 31 (Homo sapiens) (P51572 whole entry): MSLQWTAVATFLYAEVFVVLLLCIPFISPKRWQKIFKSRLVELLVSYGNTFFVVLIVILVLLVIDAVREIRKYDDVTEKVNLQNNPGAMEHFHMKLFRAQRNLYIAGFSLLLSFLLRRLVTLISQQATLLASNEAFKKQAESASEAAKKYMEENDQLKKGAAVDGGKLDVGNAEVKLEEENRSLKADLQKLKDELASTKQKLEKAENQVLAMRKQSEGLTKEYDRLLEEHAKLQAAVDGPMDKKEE

SMILES | inhibition [1] [%] | inhibition [2] [%] | inhibition [3] [%] | inhibition [4] [%] | inhibition [5] | inhibition [6] [%] | inhibition [7] [%] | inhibition [8] [%] | inhibition [9] [%] | Activity [10] | IC50 [11] [nM] | inhibition [12] [%] | inhibition [13] [%] | inhibition [14] [%] | Activity [15] | Activity [16] | Activity [17] | Activity [18] | Activity [19]
COc1cc(O)c2c(c1)/C=C/C[C@H](O)[C@H](O)C(=O)/C=C\C[C@H](C)OC2=O | 12.4 | 63.6 | 2 | 86.8 | Active | 68.8 | 21.6 | -7.7 |  |  |  |  |  |  |  |  |  |  | 
C=CC(=O)Nc1ccccc1Oc1nc(Nc2cnn(CCOC)c2)ncc1Cl | 11.6 | 34.1 |  |  |  | 54.5 |  | 6.7 | 42.7 | Active | 2.4 | -4.6 | -5.2 | 10 |  |  |  |  | 
C=CC(=O)Nc1ccccc1Nc1nc(Nc2ccc(N3CCN(C)CC3)cc2)ncc1Cl |  |  | -8.1 | 38.1 | Active |  | 64.7 |  | 5.2 | Active | 50 | 14.8 | -8 | 25.5 |  |  |  |  | 
C=CC(=O)Nc1ccccc1Nc1nc(Nc2ccc(N3CCN(CCOCCOCCOCCNC(=O)CCCC[C@@H]4SC[C@@H]5NC(=O)N[C@@H]54)CC3)cc2)ncc1Cl |  |  |  |  |  |  |  |  |  |  |  |  |  |  | Active | Active | Active | Active | Active
